# Compound activity (PubChem)
# TAAR1 antag: antagonists of human TAAR1; Q96RJ0; CHO RD-HGA16 TAAR1, Fluo-8 calcium fluorescence, antagonist; inhibition, % at 3 µM; 360,000 compounds, 1.5% hits; AID 624466;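 active = inhibition above a per-plate cutoff, the mean inhibition of test compounds on that plate plus 3 SD, cut at about 49% in these data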;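 note: 0% = DMSO plus EC80 beta-PEA response and 100% = DMSO alone without agonist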
# Target sequence (Q96RJ0 whole entry, looked up): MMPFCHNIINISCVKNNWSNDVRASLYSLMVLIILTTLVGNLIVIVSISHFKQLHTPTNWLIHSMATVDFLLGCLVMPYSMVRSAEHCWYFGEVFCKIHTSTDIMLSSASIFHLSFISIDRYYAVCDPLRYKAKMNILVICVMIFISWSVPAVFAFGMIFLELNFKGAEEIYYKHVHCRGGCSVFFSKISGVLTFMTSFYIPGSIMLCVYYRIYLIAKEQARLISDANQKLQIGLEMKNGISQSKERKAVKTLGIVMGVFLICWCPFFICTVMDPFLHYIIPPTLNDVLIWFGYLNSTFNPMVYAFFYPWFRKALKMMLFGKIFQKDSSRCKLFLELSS
#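 Test system – hTAAR1-expressing CHO RD-HGA16 cells, Gα16-coupled · Also added – β-PEA at EC80 concentration, post-compound challenge · Compound – 3 µM, single point · Incubation – dye loading 75 min at 37 °C, then 30 min room temperature · Measured by – Fluo-8 intracellular calcium dye fluorescence, real-time kinetic reads · Benchmarks – vehicle and agonist controls · Replicates – singlicate, one well per test compound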
# OXTR potentiator: human OXTR potentiation | P30559 | CHO-OTR cells, Fluo-8 calcium fluorescence, potentiator mode; 0% = oxytocin EC15, 100% = EC100 | activation, % at 3 µM | 320,000 compounds, 0.061% hits | AID 2445;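 active = activation above that plate's cutoff, the mean activation of tested compounds plus 3 SD, cut at about 6.6% in these data, passing the limit was not always enough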;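 note: 100% uses oxytocin at 75 nM as the full agonist control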
#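 Replication – single well per compound, singlicate · Assay system – CHO cell line stably expressing human OTR · Timing – 6 min pre-incubation, 100 s read · Measure – normalized max/min fluorescence ratio, % activation · Doses – 3.0 µM, one dose · Detection – Fluo-8 calcium dye fluorescence · Probe or stimulus – oxytocin near EC15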
# TAAR1 ag: agonists of human TAAR1; Q96RJ0; CHO RD-HGA16 TAAR1, Fluo-8 calcium fluorescence; vehicle wells 0%, saturating PEA agonist 100%; activation, % at 3 µM; 360,000 compounds, 0.99% hits;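 active = activation above the mean activation of all test compounds in the run plus 3 SD, cut at about 38% in these data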
#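 Repeats: no replicates (n 1) | Material: CHO-derived RD-HGA16 cells with stable Gα16 and human TAAR1 | Technique: Kinetic Fluo-8 calcium fluorescence | Schedule: 17-24 h seeding, 75 min 37 °C dye, 30 min RT | Evaluation: % activation from peak over basal fluorescence ratio, DMSO-to-PEA scaled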
# OXTR agonist: activates the human oxytocin receptor | CHO-OTR cells, Fluo-8 calcium fluorescence; normalized: DMSO 0%, oxytocin 100% | 320,000 compounds, 0.32% hits | activation, % at 3 µM;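 active = activation above the mean of all tested compounds plus 3 SD, cutoff set per screening run, cut at about 20% in these data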;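 note: peak over basal fluorescence ratio from a 100 s FLIPR kinetic read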
# V1R ag counter: activates human V1a receptor in oxytocin agonist counter-screen. CHO-V1R cells, Fluo-8 calcium fluorescence, agonist mode; 0% DMSO, 100% 3 nM vasopressin. activation, % at 3 µM. 320,000 compounds, 0.25% hits. AID 2797;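 active = activation above the mean activation of all tested compounds plus 3 SD, per screening run, cut at about 20% in these data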;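 note: signal is peak over basal fluorescence ratio across a 100 second FLIPR read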
# An asterisk follows results filed as active; . = not tested or not shown; + = active, no number. Hits are enriched below; roughly 2.3% of the tested compounds scored in any of these assays.
SMILES,TAAR1 antag,OXTR potentiator,TAAR1 ag,OXTR agonist,V1R ag counter
O=C(Nc1ccc(N2CCN(C(=O)c3ccccc3F)CC2)cc1)c1cncc(Br)c1,51.9*,-14.4,8.0,4.1,10.6
COc1ccc(CC(N)c2csc(NC(=O)C(c3ccccc3)c3ccccc3)n2)cc1 (stereo not drawn),23.0,.,47.4*,.,.
CC(C)c1ccccc1NC(=O)Nc1nc(C(N)Cc2ccc(C(F)(F)F)cc2)cs1 (stereo not drawn),36.5,.,38.0*,.,.
Cc1ccc(C(C(=O)NCc2ccccc2)N(Cc2cccs2)C(=O)c2ccc3c(c2)OCCO3)cc1 (stereo not drawn),64.3*,-20.2,16.3,1.1,3.8
COc1cc(N2CCCC2)c(OC)cc1/C=C(/C#N)c1cccc(F)c1,.,-11.6,.,20.7*,20.5*
COc1ccc(NC(=O)/C(C#N)=C/c2ccc(Br)o2)cc1,24.1,-2.8,0.1,0.5,0.3
O=C1OC2(c3ccccc31)c1cc(I)c(O)c(I)c1Oc1c2cc(I)c(O)c1I,.,-26.3,.,669.8*,659.5*
O=c1nccc(N/N=C/c2cccc(O)c2)[nH]1,-13.5,2.2,39.9*,1.8,-0.1
Cc1c(C(=O)NCc2ccc(F)cc2)oc2ccc(S(=O)(=O)N3CCOCC3)cc12,48.4,-6.7,19.6,2.2,4.5
CCCN(C(=O)c1cn(CCC)c2ccccc12)c1ccc(Oc2cccnc2)cc1,13.8,.,-2.2,.,.
CC(=O)c1ccc(NC(=O)COC(=O)c2c3c(nc4ccccc24)/C(=C\c2cccs2)CCC3)cc1,57.6*,-13.2,8.2,0.6,0.7
COc1cccc(N(C(=O)c2ccco2)c2nc(-c3sc(NC(=O)c4ccco4)nc3C)cs2)c1,50.5*,-8.6,14.0,-1.5,-0.8
CS(=O)(=O)N1CCc2cc(-c3csc(NC(=O)Cc4cccs4)n3)ccc21,50.4*,-10.8,14.4,6.3,6.9
NNC(=O)CNC(c1ccccc1)c1cc(Br)ccc1NC(=O)c1cccc(Cl)c1 (stereo not drawn),21.2,-4.2,4.7,-0.6,0.8
COc1ccc(C(=O)/C=C/Nc2ccc(S(=O)(=O)Nc3cccc(C(C)=O)c3)cc2)cc1,56.1*,-11.1,3.4,4.1,4.7
COc1ccc(-n2ncc3c(N4CCN(c5cc(C)ccc5C)CC4)ncnc32)cc1,103.0*,-0.7,-2.6,0.2,1.1
CC(C)NC(=S)N/N=C1\CCCCC1C1CCCCC1 (stereo not drawn),8.8,-5.5,4.5,-0.7,-1.6
CCCOc1ccc(Br)cc1CSC(=N)N,50.4*,-18.3,80.5*,16.4,13.3
Cc1cccc(-c2noc(CCC(=O)NCCc3ccccc3)n2)c1,12.3,-15.3,16.9,3.8,3.6
CCC(OC(=O)C(CC(C)C)NC(=O)c1ccccc1)C(=O)Nc1nnc(C)s1 (stereo not drawn),39.6,-8.0,2.9,-1.7,-0.6
Cc1ccc(NC(=O)c2ccc(CNS(=O)(=O)c3cccc(C(F)(F)F)c3)cc2)cc1,-9.9,-10.3,4.3,-0.7,0.3
COc1ccc(-c2cc(C(=O)N3CCCCCC3)c3ccccc3n2)c(OC)c1,34.8,-5.5,1.4,-0.8,-0.9
COc1ccc(CN(C)C(=O)c2ccc(COc3ccccc3)cc2)c(OC)c1,22.6,-11.9,-1.0,0.3,0.6
O=C(NCc1ccco1)c1cccc(NS(=O)(=O)c2ccccc2F)c1,-6.4,-13.0,-0.4,-1.6,0.8
CCn1c(=O)c(C(=O)Nc2nc3ccccc3[nH]2)c(O)c2ccccc21,92.6*,-9.8,14.5,17.1,0.7
SMILES,TAAR1 antag,OXTR potentiator,TAAR1 ag,OXTR agonist,V1R ag counter
C[C@H]1CN([C@@H](C)CO)C(=O)CCCn2cc(nn2)CO[C@@H]1CN(C)S(=O)(=O)c1ccccc1F,11.8,.,1.3,.,.
CC(C)(C)OC(=O)N1CCC(C(=O)Nc2ccc(C(=O)NCCc3ccccc3)cc2)CC1,44.1,.,30.9,.,.
CC(=O)Oc1ccc2c(c1)Oc1cc(OC(C)=O)ccc1C21OC(=O)c2ccccc21,.,-9.4,.,937.8*,+
NC(Cc1ccccc1)c1csc(NC(=O)c2cccc(OC(F)(F)F)c2)n1 (stereo not drawn),12.1,.,44.6*,.,.
C=CCc1cccc2cc(C(=O)N(CC)CC)c(=O)oc12,105.5*,-2.8,1.8,-1.0,0.7
CCOC(=O)Nc1ccc2c(c1)Cc1cc([N+](=O)[O-])ccc1-2,-2.9,.,0.0,.,.
